The source made the active and inactive calls. The rule behind the calls is not given here.

For assay [1], the system named is A2780. The experiment in a line: Antivascular activity against human A2780 cells xenografted in nude mouse assessed as induction of hemorrhages at tumor core at 100 mg/kg administered on every other day and measured after 24 hrs by H and E staining based histopathological analysis. Type of assay: functional, organism-based.
The test system of assay [2] is A2780cis. In words: Antitumor activity against human A2780cis xenografted in nude mouse at 60 mg/kg, ip administered on day 0, 4, 11 and 16. Type of assay: functional, organism-based. (A xenograft is tissue or cells of one species grown in another, often human tumour cells in immunodeficient mice.)
Assay [3] relates to Chorioallantoic membrane. The experiment in a line: Antiangiogenic activity in Leghorn chicken embryo chorioallantoic membrane assessed as induction of hemorrhages at 5 nmol after 24 hrs by light microscopic analysis. The assay is classed as functional, tissue-based. As to conditions: Gallus gallus. Put shortly:
(§1)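 Fertilized chicken eggs, CAM assay. Compound was applied topically into a small silicon foil ring placed on the CAM. The membrane and its extraembryonal blood vessels were monitored over 24 h, with observations at 6 h and 24 h post application.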

Assay [4] relates to A2780. The experiment in a line: Antivascular activity against human A2780 cells xenografted in nude mouse assessed as induction of necrosis at tumor core at 100 mg/kg […] and measured after 24 hrs by H and E staining based histopathological analysis. Type of assay: functional, organism-based. An outline of the steps: (§2)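 Mice bore A2780 tumor xenografts. Compound was formulated in tween80/ethanol (1:1) and injected as single doses. Tumors were inspected for discoloration as a sign of vascular disruption, and treated tumors were examined histologically for hemorrhage and necrosis.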

The test system of assay [5] is Chorioallantoic membrane. The experiment in a line: Antiangiogenic activity in Leghorn chicken embryo chorioallantoic membrane assessed as disruption of smaller blood vessels at 5 nmol after 24 hrs by light microscopic analysis. As to conditions: Gallus gallus. Type of assay: functional, tissue-based. An outline of the steps:
as §1

Assay [6] deals with Chorioallantoic membrane. In words: Antiangiogenic activity in Leghorn chicken embryo chorioallantoic membrane assessed as induction of hemorrhages at 5 nmol after 6 hrs by light microscopic analysis. As to conditions: Gallus gallus. Type of assay: functional, tissue-based. Put shortly: as §1
Assay [7] has as its system Chorioallantoic membrane. The experiment in a line: Antiangiogenic activity in Leghorn chicken embryo chorioallantoic membrane assessed as effect on blood vessel length at 5 nmol after 6 hrs by light microscopic analysis. Type of assay: functional, tissue-based. As to conditions: Gallus gallus. An outline of the steps:
as §1

The test system of assay [8] is Chorioallantoic membrane. In words: Antiangiogenic activity in Leghorn chicken embryo chorioallantoic membrane assessed as reduction in blood vessel area at 5 nmol after 6 hrs by light microscopic analysis relative to control. Type of assay: functional, tissue-based. On the set-up: scale not given: the % may be the effect or the level left. As to conditions: Gallus gallus. Put shortly:
(§3)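 The CAM assay was run with topical application into a silicon foil ring atop the CAM of fertilized chicken eggs. Area covered by blood vessels was quantified by fractal analysis relative to control.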

For assay [9], the system named is Chorioallantoic membrane. The experiment in a line: Antiangiogenic activity in Leghorn chicken embryo chorioallantoic membrane assessed as disruption of smaller blood vessels at 5 nmol after 6 hrs by light microscopic analysis. As to conditions: Gallus gallus. Type of assay: functional, tissue-based. Put shortly: as §1
For assay [10], the system named is Chorioallantoic membrane. In words: Antiangiogenic activity in Leghorn chicken embryo chorioallantoic membrane assessed as reduction in diameter of main blood vessel at 5 nmol after 24 hrs by light microscopic analysis. Type of assay: functional, tissue-based. As to conditions: Gallus gallus. An outline of the steps: as §1
For assay [11], the system named is Chorioallantoic membrane. In words: Antiangiogenic activity in Leghorn chicken embryo chorioallantoic membrane assessed as induction of hemorrhages at 10 nmol after 24 hrs by light microscopic analysis. Type of assay: functional, tissue-based. As to conditions: Gallus gallus. Put shortly: as §1
Assay [12] has as its system Chorioallantoic membrane. The experiment in a line: Antiangiogenic activity in Leghorn chicken embryo chorioallantoic membrane assessed as reduction in blood vessel area at 10 nmol after 6 hrs by light microscopic analysis relative to control. Type of assay: functional, tissue-based. Details: scale not given: the % may be the effect or the level left. As to conditions: Gallus gallus. An outline of the steps:
as §3

Assay [13] concerns A2780. The experiment in a line: Antivascular activity against human A2780 cells xenografted in nude mouse assessed as tumor discoloration at 200 mg/kg administered on every other day and measured after 24 hrs. The assay is classed as functional, organism-based. As to conditions: in the assay text read “administered as single dose” for “administered on every other day”. An outline of the steps: as §2

Assay [14] deals with Chorioallantoic membrane. In words: Antiangiogenic activity in Leghorn chicken embryo chorioallantoic membrane assessed as reduction in diameter of main blood vessel at 10 nmol after 24 hrs by light microscopic analysis. Type of assay: functional, tissue-based. As to conditions: Gallus gallus. An outline of the steps:
as §1

Assay [15] has as its system Chorioallantoic membrane. In words: Antiangiogenic activity in Leghorn chicken embryo chorioallantoic membrane assessed as disruption of smaller blood vessels at 10 nmol after 24 hrs by light microscopic analysis. Type of assay: functional, tissue-based. As to conditions: Gallus gallus. An outline of the steps:
as §1

Assay [16] concerns Chorioallantoic membrane. In words: Antiangiogenic activity in Leghorn chicken embryo chorioallantoic membrane assessed as effect on blood vessel length at 10 nmol after 6 hrs by light microscopic analysis. Type of assay: functional, tissue-based. As to conditions: Gallus gallus. An outline of the steps:
as §1

The subject of assay [17] is Chorioallantoic membrane. In words: Antiangiogenic activity in Leghorn chicken embryo chorioallantoic membrane assessed as disruption of smaller blood vessels at 10 nmol after 6 hrs by light microscopic analysis. The assay is classed as functional, tissue-based. As to conditions: Gallus gallus. Put shortly:
as §1

The test system of assay [18] is Chorioallantoic membrane. In words: Antiangiogenic activity in Leghorn chicken embryo chorioallantoic membrane assessed as induction of hemorrhages at 10 nmol after 6 hrs by light microscopic analysis. The assay is classed as functional, tissue-based. As to conditions: Gallus gallus. An outline of the steps:
as §1

On to `N#CC1=C(N)Oc2c(ccc3ccccc23)C1c1cc(F)cc(F)c1` (stereo not drawn), for which the outcome in [1], in assay [2], in [4], in assay [6], in [7] and in assay [9] was Active. The result in assay [10] was Active. Further, the result in assay [3] and in [5] was inactive. For the same compound, the Activity in [8] came to 59%.
`N#CC1=C(N)Oc2c(ccc3ccccc23)C1c1cccc([N+](=O)[O-])c1` (stereo not drawn): the outcome in assay [11], in assay [13] and in assay [15] was inactive. Besides, the Activity in [12] stood at 32%. For the same compound, the outcome in assay [14], in assay [16], in [17] and in [18] was Active.

The values are drawn from ChEMBL document CHEMBL4330063, “New naphthopyran analogues of LY290181 as potential tumor vascular-disrupting agents” (Eur J Med Chem, 2019).
